Each structure is given as a SMILES string.

Target in the first assay: not listed separately
The assay is described as follows: Displacement of 3[H]Flunitrazepam from GABA-A central benzodiazepine receptor of bovine brain membranes. Type of assay: cell membranes, Bos taurus. Summed up: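 Bovine brain membranes (0.4–0.5 mg protein) were incubated in triplicate with 0.6 nM [3H]flunitrazepam in 50 mM Tris-HCl at 0 °C for 90 min. Displacers were added in ethanol, at seven concentrations each. Nonspecific binding was defined with 10 μM diazepam. Samples were diluted with cold buffer, filtered on glass fibre and counted by scintillation. IC50 was taken from log-probit analysis; values are means ± SEM of seven determinations.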
By IC50 is commonly meant the concentration that gives 50% inhibition. A low value points to inhibition by little substance. For the compound `Cc1ccc(-n2nc(-c3ccccc3)c3c(=O)n(C)c4ccccc4c32)cc1`, the concentration for half-maximal inhibition (IC50) amounted to 1100 nM. On the same count and under the same terms, with `O=C1C2C=Nc3ccccc3C2=NN1c1ccccc1` (stereo not given) [CGS-8216] the figure was 0.4 nM.

In turn, `CN1C(=O)CN=C(c2ccccc2)c2cc(Cl)ccc21` [DIAZEPAM] displayed an IC50 of 0.025 nM. On the same count and under the same terms, with `O=C1C2C=Nc3ccccc3C2=NN1c1ccc(Cl)cc1` (stereo not given) [CGS-9896] the figure was 0.6 nM; with `Cc1ccc(-n2nc(-c3ccccc3)c3c(O)nc4ccccc4c32)cc1`, 39000 nM; with `Oc1nc2ccccc2c2c1c(-c1ccccc1)nn2-c1cccc(Br)c1`, 1500 nM. Same read-out and setting: the value for `Oc1nc2ccccc2c2c1c(-c1ccccc1)nn2-c1ccccc1` was 21000 nM.

`Cc1cccc(-n2nc(-c3ccccc3)c3c(=O)n(C)c4ccccc4c32)c1` displayed an IC50 of 90 nM. In the case of `Cn1c(=O)c2c(-c3ccccc3)nn(-c3cccc(Cl)c3)c2c2ccccc21`, the IC50 was found to be 70 nM. The IC50 values of the last two compounds are within 1.5-fold of each other.

In turn, `Oc1nc2ccccc2c2c1c(-c1ccccc1)nn2-c1ccc(Cl)cc1` had an IC50 of 30000 nM. Against the preceding compound, the IC50 is about 430-fold higher. The compound `Cn1c(=O)c2c(-c3ccccc3)nn(-c3cccc(Br)c3)c2c2ccccc21` returned an IC50 of 100 nM. The same measure, in the same setting: the value for `COc1ccc(-n2nc3c4ccccc4[nH]cc-3c2=O)cc1` was 0.1 nM. Same read-out and setting: with `Cn1c(=O)c2c(-c3ccccc3)nn(-c3ccc(Cl)cc3)c2c2ccccc21` the figure was 1160 nM; with `CNC1=Nc2ccc(Cl)cc2C(c2ccccc2)=[N+]([O-])C1` [CHLORDIAZEPOXIDE], 0.79 nM. For `Cn1c(=O)c2c(-c3ccccc3)nn(-c3ccccc3)c2c2ccccc21`, the concentration for half-maximal inhibition (IC50) was 3100 nM. The same measure, in the same setting: the value for `Oc1nc2ccccc2c2c1c(-c1ccccc1)nn2-c1cccc(Cl)c1` was 3000 nM; that for `Cc1cccc(-n2nc(-c3ccccc3)c3c(O)nc4ccccc4c32)c1` was 3000 nM.

The species named for a further assay is Bos taurus. The assay can be described thus: Displacement of 3[H]Flunitrazepam from GABA-A central benzodiazepine receptor of bovine brain membranes at 34 uM. Type of assay: cell membranes. The gist of the method:
(§1)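 A single-concentration screen against specific [3H]flunitrazepam (0.6 nM) binding to bovine brain membranes (0.4–0.5 mg protein). Incubation was in 50 mM Tris-HCl at 0 °C for 90 min, with compounds added in ethanol. Diazepam at 10 μM defined nonspecific binding. Bound ligand was collected by rapid glass-fibre filtration and counted by scintillation. Percent inhibition is given as means ± SEM of five determinations.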
As usually defined, the inhibition is the relative decrease from the control value, in per cent. Higher therefore signals a strong effect. Take `Oc1nc2ccccc2c2c(-c3ccccc3)nn(-c3ccccc3)c12`: the inhibition is 10%. The same measure, in the same setting: the value for `Oc1nc2ccccc2c2c(-c3ccccc3)nn(-c3cccc(Cl)c3)c12` was 8%.

The species named for a further assay is Bos taurus. The assay can be described thus: Displacement of 3[H]Flunitrazepam from GABA-A central benzodiazepine receptor of bovine brain membranes at 3.4 uM. Type of assay: cell membranes. The gist of the method: as §1
`Cn1c(=O)c2c(c(-c3ccccc3)nn2-c2ccccc2)c2ccccc21` came in with an inhibition of 21%.

Values taken from ChEMBL document CHEMBL1123606, “1,3-Diarylpyrazolo[4,5-c]- and -[5,4-c]quinolin-4-ones. 4. Synthesis and specific inhibition of benzodiazepine receptor binding” (J Med Chem, 1987).
